In ChEMBL document CHEMBL1130383, “Anesthetic activity of novel water-soluble 2 beta-morpholinyl steroids and their modulatory effects at GABAA receptors” (J Med Chem, 1997):

Legend:
Mus musculus = assay: Hypnotic dose was determined by observing loss of righting reflex for a minimum period of 30 sec in 50% of treated mice after i.v. administration.; type: functional
In short: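 Male CFLP mice (25–35 g), tested in the light period. Groups of eight received an i.v. lateral tail vein injection over 10 s (10 mL kg-1) on a μmol/kg dose series, e.g. 2–16, with extra doses added. Vehicle was saline for amine salts; standards were in HPCD/saline, emulsion or saline. HD50 with 95% confidence limits was obtained by probit analysis of the fraction showing LRR ≥30 s.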

[1] = target: GABA-A receptor; anion channel; assay: The concentration required to inhibit 50% of binding of [35S]TBPS to Gamma-aminobutyric acid A receptor to rat whole brain membranes.; type: cell membranes
[2] = target: GABA-A receptor; anion channel (Bos taurus) (UniProt P10063+P08220+P20237+P08219+P10064+P22300); assay: Concentration required to potentiate GABA-evoked currents in voltage-clamped bovine chromaffin cells by 300%; type: functional
In short: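 Adult bovine chromaffin cells, primary culture, recorded 4 h to 2 days after plating. Whole-cell patch clamp, continuous superfusion with 140 mM NaCl, 2.8 mM KCl, 2 mM MgCl2, 1 mM CaCl2, 10 mM HEPES (pH 7.2). CsCl-based pipette solution, room temperature (18–22 °C). Currents filtered at 500 Hz. Steroid concentration enhancing the GABA-evoked response by 300% of control was interpolated; mean ± SEM of N cells.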

| Compound | HD50 (Mus musculus) | IC50 [1] | POT [2] |
| --- | --- | --- | --- |
| CCC[C@H]1CN([C@H]2C[C@@]3(C)[C@@H](CC[C@H]4[C@@H]5CC[C@H](C(C)=O)[C@@]5(C)CC(=O)[C@@H]43)C[C@@H]2O)CCO1 | 10.8 µM/kg | 948 nM | – |
| CCCCC1(CCCC)CN([C@H]2C[C@@]3(C)[C@@H](CC[C@H]4[C@@H]5CC[C@H](C(C)=O)[C@@]5(C)CC(=O)[C@@H]43)C[C@@H]2O)CCO1 | 31.1 µM/kg | 53 nM | – |
| CC(=O)[C@H]1CC[C@H]2[C@@H]3CC[C@H]4C[C@H](O)[C@@H](N5CCO[C@H](C)C5)C[C@]4(C)[C@H]3C(=O)C[C@]12C | 17 µM/kg | 1140 nM | – |
| CC(=O)[C@H]1CC[C@H]2[C@@H]3CC[C@H]4C[C@H](O)[C@@H](N5CCO[C@H](CC(C)C)C5)C[C@]4(C)[C@H]3C(=O)C[C@]12C | 6.5 µM/kg | 53 nM | – |
| CC(=O)OCC(=O)[C@H]1CC[C@H]2[C@@H]3CC[C@H]4C[C@H](O)[C@@H](N5CCOC(C)(C)C5)C[C@]4(C)[C@H]3CC[C@]12C | 16.9 µM/kg | 387 nM | – |
| CC1(C)CN([C@H]2C[C@@]3(C)[C@@H](CC[C@H]4[C@@H]5CC[C@H](C(=O)CN=[N+]=[N-])[C@@]5(C)CC(=O)[C@@H]43)C[C@@H]2O)CCO1 | 10.7 µM/kg | 2170 nM | – |
| CC(=O)[C@H]1CC[C@H]2[C@@H]3CC[C@H]4C[C@H](O)[C@@H](N5CC(C)(C)SC(C)(C)C5)C[C@]4(C)[C@H]3C(=O)C[C@]12C | 61.8 µM/kg | 231 nM | – |
| CC1(C)CN([C@H]2C[C@@]3(C)[C@@H](CC[C@@H]4[C@@H]3CC[C@]3(C)[C@@H](C(=O)CCl)CC[C@@H]43)C[C@@H]2O)CCO1 | 17.6 µM/kg | 39 nM | 380 nM |
| CC(=O)SCC(=O)[C@H]1CC[C@H]2[C@@H]3CC[C@H]4C[C@H](O)[C@@H](N5CCOC(C)(C)C5)C[C@]4(C)[C@H]3C(=O)C[C@]12C | 7.9 µM/kg | 261 nM | 245 nM |
| CC1(C)CN([C@H]2C[C@@]3(C)[C@@H](CC[C@H]4[C@@H]5CC[C@H](C(=O)CSC#N)[C@@]5(C)CC(=O)[C@@H]43)C[C@@H]2O)CCO1 | 10 µM/kg | 316 nM | – |
| CC1(C)CN([C@H]2C[C@@]3(C)[C@@H](CC[C@H]4[C@@H]5CC[C@H](C(=O)CO)[C@@]5(C)CC(=O)[C@@H]43)C[C@@H]2O)CCO1 | 42.3 µM/kg | 5590 nM | 4400 nM |
| CC(=O)[C@H]1CC[C@H]2[C@@H]3CC[C@H]4C[C@H](O)[C@@H](N5CCO[C@H](Cc6ccccc6)C5)C[C@]4(C)[C@H]3C(=O)C[C@]12C | 12.6 µM/kg | 131 nM | – |
| CC(=O)[C@H]1CC[C@H]2[C@@H]3CC[C@H]4C[C@H](O)[C@@H](N5CC(C)(C)OC(C)(C)C5)C[C@]4(C)[C@H]3C(=O)C[C@]12C | 8.3 µM/kg | 127 nM | – |
| CC(=O)[C@H]1CC[C@H]2[C@@H]3CC[C@H]4C[C@H](O)[C@@H](N5CCOCC5)C[C@]4(C)[C@H]3CC[C@]12C | 22.2 µM/kg | – | 215 nM |
| C[C@]12C[C@H](N3CCOCC3)[C@@H](O)C[C@@H]1CC[C@@H]1[C@@H]2CC[C@]2(C)[C@@H](C(=O)CO)CC[C@@H]12 | 31.6 µM/kg | 3040 nM | 2300 nM |
| CC[C@@H]1CN([C@H]2C[C@@]3(C)[C@@H](CC[C@@H]4[C@@H]3CC[C@]3(C)[C@@H](C(C)=O)CC[C@@H]43)C[C@@H]2O)CCO1 | 11.2 µM/kg | 910 nM | – |
| CC(=O)[C@H]1CC[C@H]2[C@@H]3CC[C@H]4C[C@H](O)[C@@H](N5CCSC(C)(C)C5)C[C@]4(C)[C@H]3CC[C@]12C | 51.9 µM/kg | 115 nM | – |
| CC(=O)[C@H]1CC[C@H]2[C@@H]3CC[C@H]4C[C@H](O)[C@@H](N5CCOC(C)(C)C5)C[C@]4(C)[C@H]3CC[C@]12C | 17.4 µM/kg | 107 nM | 120 nM |
| CCC1(CC)CN([C@H]2C[C@@]3(C)[C@@H](CC[C@H]4[C@@H]5CC[C@H](C(C)=O)[C@@]5(C)CC(=O)[C@@H]43)C[C@@H]2O)CCO1 | 12 µM/kg | 79 nM | – |
| CCO[C@H]1C[C@@]2(C)[C@@H](CC[C@@H]3[C@@H]2[C@H](N(C)C)C[C@]2(C)[C@@H](C(C)=O)CC[C@@H]32)C[C@@H]1O [MINAXOLONE] | 7.3 µM/kg | – | – |

| Compound | HD50 (Mus musculus) | IC50 [1] | POT [2] |
| --- | --- | --- | --- |
| CC(=O)[C@H]1CC[C@H]2[C@@H]3CC[C@H]4C[C@H](O)CC[C@]4(C)[C@H]3C(=O)C[C@]12C [ALFAXALONE] | 6.3 µM/kg | – | 700 nM |
| CC(=O)[C@H]1CC[C@H]2[C@@H]3CC[C@H]4C[C@H](O)CC[C@]4(C)[C@H]3CC[C@]12C [BREXANOLONE] | 10 µM/kg | 91 nM | 105 nM |
| CC(=O)[C@H]1CC[C@H]2[C@@H]3CC[C@H]4C[C@H](O)[C@@H](N5CCO[C@@H](C)C5)C[C@]4(C)[C@H]3CC[C@]12C | 29 µM/kg | 424 nM | – |
| CC(=O)[C@H]1CC[C@H]2[C@@H]3CC[C@@H]4C[C@H](O)CC[C@]4(C)[C@H]3CC[C@]12C [ELTANOLONE] | 9.5 µM/kg | 117 nM | 115 nM |
| CC(=O)[C@H]1CC[C@H]2[C@@H]3CC[C@H]4C[C@H](O)[C@@H](N5CCSCC5)C[C@]4(C)[C@H]3CC[C@]12C | 40.5 µM/kg | – | – |
| CC[C@H]1CN([C@H]2C[C@@]3(C)[C@@H](CC[C@@H]4[C@@H]3CC[C@]3(C)[C@@H](C(C)=O)CC[C@@H]43)C[C@@H]2O)CCO1 | 22.7 µM/kg | – | – |
| CC(=O)[C@H]1CC[C@H]2[C@@H]3CC[C@H]4C[C@H](O)[C@@H](N5CCO[C@@H](Cc6ccccc6)C5)C[C@]4(C)[C@H]3C(=O)C[C@]12C | 12.8 µM/kg | 100 nM | – |
| CC(=O)OCC(=O)[C@H]1CC[C@H]2[C@@H]3CC[C@H]4C[C@H](O)[C@@H](N5CCOCC5)C[C@]4(C)[C@H]3CC[C@]12C | 31 µM/kg | 270 nM | 660 nM |
| CC[C@H]1CN([C@H]2C[C@@]3(C)[C@@H](CC[C@H]4[C@@H]5CC[C@H](C(C)=O)[C@@]5(C)CC(=O)[C@@H]43)C[C@@H]2O)CCO1 | 15.1 µM/kg | 1490 nM | – |
| CC(=O)[C@H]1CC[C@H]2[C@@H]3CC[C@H]4C[C@H](O)[C@@H](N5C[C@@H](C)O[C@@H](C)C5)C[C@]4(C)[C@H]3CC[C@]12C | 26 µM/kg | – | – |
| CC1(C)CN([C@H]2C[C@@]3(C)[C@@H](CC[C@@H]4[C@@H]3CC[C@]3(C)[C@@H](C(=O)CO)CC[C@@H]43)C[C@@H]2O)CCO1 | 18.4 µM/kg | 267 nM | 310 nM |
| CC(=O)[C@H]1CC[C@H]2[C@@H]3CC[C@H]4C[C@H](O)[C@@H](N5CCO[C@H](C)C5)C[C@]4(C)[C@H]3CC[C@]12C | 15 µM/kg | 369 nM | 250 nM |
| CC(=O)[C@H]1CC[C@H]2[C@@H]3CC[C@H]4C[C@H](O)[C@@H](N5CCSCC5)C[C@]4(C)[C@H]3C(=O)C[C@]12C | 20 µM/kg | 1390 nM | – |
| CC(=O)[C@H]1CC[C@H]2[C@@H]3CC[C@H]4C[C@H](O)[C@@H](N5CCOC(c6ccccc6)(c6ccccc6)C5)C[C@]4(C)[C@H]3C(=O)C[C@]12C | 49.9 µM/kg | 497 nM | – |
| C[C@]12C[C@H](N3CCOCC3)[C@@H](O)C[C@@H]1CC[C@H]1[C@@H]3CC[C@H](C(=O)CO)[C@@]3(C)CC(=O)[C@@H]12 | 198.2 µM/kg | 1160 nM | – |
| CCC[C@@H]1CN([C@H]2C[C@@]3(C)[C@@H](CC[C@H]4[C@@H]5CC[C@H](C(C)=O)[C@@]5(C)CC(=O)[C@@H]43)C[C@@H]2O)CCO1 | 6.4 µM/kg | 142 nM | – |
| CC(=O)SCC(=O)[C@H]1CC[C@H]2[C@@H]3CC[C@H]4C[C@H](O)[C@@H](N5CCOCC5)C[C@]4(C)[C@H]3CC[C@]12C | 33.8 µM/kg | 235 nM | – |
| CC(=O)[C@H]1CC[C@H]2[C@@H]3CC[C@H]4C[C@H](O)[C@@H](N5CCOC(C)(C)C5)C[C@]4(C)[C@H]3C(=O)C[C@]12C | 9.8 µM/kg | – | 700 nM |
| C[C@]12C[C@H](N3CCOCC3)[C@@H](O)C[C@@H]1CC[C@@H]1[C@@H]2CC[C@]2(C)[C@@H](C(=O)CBr)CC[C@@H]12 | 22.8 µM/kg | 148 nM | – |
